ChEMBL document CHEMBL4673221, “Furanoflavones pongapin and lanceolatin B blocks the cell cycle and induce senescence in CYP1A1-overexpressing breast cancer cells” (Bioorg Med Chem, 2018)
The source made the active and inactive calls. The rule behind the calls is not given here.

How the values were obtained:
[1] = biological target: Cytochrome P450 2D6 (Homo sapiens, UniProt P10635); assay: Inhibition of human CYP2D6 expressed in Sacchrosomes using 7-ethoxy-methyloxy-3-cyanocoumarin as substrate by fluorescence based assay; type: ADME
[2] = biological target: Cytochrome P450 2E1 (Homo sapiens, UniProt P05181); assay: Inhibition of human CYP2E1 expressed in Sacchrosomes by fluorescence based assay; type: ADME
[3] = biological target: T1, Cytochrome P450 2C18 (Homo sapiens, UniProt P33260); assay: Inhibition of human CYP2C18 expressed in Sacchrosomes by fluorescence based assay; type: ADME
T1 sequence (P33260 whole entry): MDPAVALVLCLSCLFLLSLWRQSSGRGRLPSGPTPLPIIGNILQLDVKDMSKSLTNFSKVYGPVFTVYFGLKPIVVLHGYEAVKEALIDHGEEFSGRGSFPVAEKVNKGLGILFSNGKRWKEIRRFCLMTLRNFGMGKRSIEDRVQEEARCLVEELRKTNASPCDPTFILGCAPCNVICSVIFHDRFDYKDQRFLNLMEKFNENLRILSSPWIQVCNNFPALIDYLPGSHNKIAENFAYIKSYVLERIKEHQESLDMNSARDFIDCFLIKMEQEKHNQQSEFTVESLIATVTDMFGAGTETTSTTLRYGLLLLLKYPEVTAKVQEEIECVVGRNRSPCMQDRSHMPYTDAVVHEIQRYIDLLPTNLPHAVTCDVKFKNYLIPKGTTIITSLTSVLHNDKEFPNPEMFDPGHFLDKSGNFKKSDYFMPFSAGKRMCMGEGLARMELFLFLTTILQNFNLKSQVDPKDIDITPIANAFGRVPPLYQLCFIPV

[4] = test system: MCF7; assay: Induction of cell cycle arrest in human MCF7 over expressing CYP1A cells assessed as accumulation at G0/G1 phase incubated for 24 hrs by PI staining based flow cytometric analysis (Rvb =54.3 %); type: functional
[5] = test system: MCF7; assay: Antiproliferative activity against human MCF-7 cells overexpressing CYP1A1 assessed as reduction in cell viability; type: functional, cell-based
In short: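 MCF-7 cells transfected with pcDNA3.1/CYP1A1 and selected in G418 (1 mg/mL, then […]) to give the stable MCF7-1A1 line. CYP1A1 expression was confirmed by Western blot and 7-ethoxyresorufin enzyme assay. The line was subcloned repeatedly. The reported value is the EC50 for inhibition of proliferation.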

[6] = test system: MCF7; assay: Cell cycle arrest in human MCF-7 cells over expressing CYP1A1 assessed as down regulation of CyclinD1 after 24 hrs by western blotting assay; type: functional, cell-based
In short: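 Cyclin D1 was detected by Western blot, with β-tubulin as loading control. Untreated cells served as control.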

[7] = biological target: T2, Cytochrome P450 1A2 (Homo sapiens, UniProt P05177); assay: Inhibition of human CYP1A2 expressed in Sacchrosomes using 3-cyano-7-ethoxycoumarin as substrate by fluorescence based assay; type: ADME
T2 sequence (P05177 whole entry): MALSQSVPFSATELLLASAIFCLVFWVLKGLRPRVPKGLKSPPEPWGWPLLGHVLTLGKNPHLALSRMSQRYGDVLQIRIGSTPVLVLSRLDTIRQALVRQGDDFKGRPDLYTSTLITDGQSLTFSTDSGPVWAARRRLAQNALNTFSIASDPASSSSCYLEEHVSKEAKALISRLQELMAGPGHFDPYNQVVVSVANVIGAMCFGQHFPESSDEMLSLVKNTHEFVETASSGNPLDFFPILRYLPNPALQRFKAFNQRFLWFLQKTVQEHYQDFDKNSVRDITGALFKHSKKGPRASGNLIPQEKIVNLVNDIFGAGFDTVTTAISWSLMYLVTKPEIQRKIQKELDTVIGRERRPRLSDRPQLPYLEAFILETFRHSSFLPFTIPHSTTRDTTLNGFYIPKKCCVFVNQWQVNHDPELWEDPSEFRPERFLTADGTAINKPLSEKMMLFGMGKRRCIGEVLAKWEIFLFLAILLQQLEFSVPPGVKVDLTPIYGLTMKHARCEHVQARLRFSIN

[8] = biological target: Cytochrome P450 2C9 (Homo sapiens, UniProt P11712); assay: Inhibition of human CYP2C9 expressed in Sacchrosomes using 3-cyano-7-ethoxycoumarin as substrate by fluorescence based assay; type: ADME
[9] = biological target: Cytochrome P450 2C19 (Homo sapiens, UniProt P33261); assay: Inhibition of human CYP2C19 expressed in Sacchrosomes using 3-cyano-7-ethoxycoumarin as substrate by fluorescence based assay; type: ADME
[10] = biological target: T3, Cytochrome P450 1B1 (Homo sapiens, UniProt Q16678); assay: Inhibition of human CYP1B1 expressed in sacchrosomes using 7-ethoxyresorufin as substrate by fluorescence based assay; type: ADME
T3 sequence (Q16678 whole entry): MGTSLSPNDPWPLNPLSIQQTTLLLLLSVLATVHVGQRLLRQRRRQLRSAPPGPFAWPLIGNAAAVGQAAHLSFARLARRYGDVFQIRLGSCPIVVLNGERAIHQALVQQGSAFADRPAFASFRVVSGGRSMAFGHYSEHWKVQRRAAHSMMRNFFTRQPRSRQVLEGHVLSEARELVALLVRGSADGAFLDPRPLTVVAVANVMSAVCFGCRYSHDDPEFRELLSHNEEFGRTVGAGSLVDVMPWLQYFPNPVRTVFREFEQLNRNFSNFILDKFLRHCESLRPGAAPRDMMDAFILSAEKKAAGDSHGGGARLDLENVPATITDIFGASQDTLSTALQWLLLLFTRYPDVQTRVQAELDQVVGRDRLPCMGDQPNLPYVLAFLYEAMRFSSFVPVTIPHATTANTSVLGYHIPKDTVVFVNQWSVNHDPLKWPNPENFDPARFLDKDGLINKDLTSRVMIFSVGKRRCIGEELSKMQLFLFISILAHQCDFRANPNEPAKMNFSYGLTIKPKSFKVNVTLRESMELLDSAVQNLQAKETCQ
In short: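 Enzymes were microsomal preparations isolated from recombinant baker's yeast (Sacchrosomes). Compounds were screened at 10 μM for percent inhibition, and IC50 values were also determined. Values are mean ± SD of three independent experiments. Alpha-naphthoflavone served as the positive control.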

[11] = biological target: Cytochrome P450 3A4 (Homo sapiens, UniProt P08684); assay: Inhibition of human CYP3A4 expressed in Sacchrosomes using dibenzylfluorescein as substrate by fluorescence based assay; type: ADME
[12] = biological target: T3, Cytochrome P450 1B1; assay: Inhibition of human CYP1B1 expressed in human HEK293 cells using 7-ethoxyresorufin as substrate preincubated for 30 mins followed by substrate additon and measured after 60 mins by fluorescence based assay; type: ADME, cell-based
In short: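 The assay used live recombinant human HEK293 cells grown in suspension, each cell line expressing a single CYP (CYP1A1 or CYP1B1). Percent inhibition was read at 10 μM, and IC50 values were determined. Values are mean ± SD of three independent experiments. Alpha-naphthoflavone served as the reference inhibitor.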

Sequence of Cytochrome P450 3A4 (P08684 whole entry): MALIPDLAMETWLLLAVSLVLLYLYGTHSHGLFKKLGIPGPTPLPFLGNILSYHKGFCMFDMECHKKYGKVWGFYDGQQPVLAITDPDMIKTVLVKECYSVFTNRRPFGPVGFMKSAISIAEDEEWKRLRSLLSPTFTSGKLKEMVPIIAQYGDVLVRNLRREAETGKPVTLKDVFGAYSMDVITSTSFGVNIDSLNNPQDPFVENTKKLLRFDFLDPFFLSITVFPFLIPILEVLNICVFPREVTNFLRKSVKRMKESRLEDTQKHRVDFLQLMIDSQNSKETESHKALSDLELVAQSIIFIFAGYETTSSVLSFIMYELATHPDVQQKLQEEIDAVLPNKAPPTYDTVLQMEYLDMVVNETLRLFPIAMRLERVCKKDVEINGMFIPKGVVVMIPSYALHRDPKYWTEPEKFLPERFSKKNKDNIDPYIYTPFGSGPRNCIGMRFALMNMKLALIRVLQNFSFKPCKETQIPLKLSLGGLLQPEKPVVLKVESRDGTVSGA
Sequence of Cytochrome P450 2C9 (P11712 whole entry): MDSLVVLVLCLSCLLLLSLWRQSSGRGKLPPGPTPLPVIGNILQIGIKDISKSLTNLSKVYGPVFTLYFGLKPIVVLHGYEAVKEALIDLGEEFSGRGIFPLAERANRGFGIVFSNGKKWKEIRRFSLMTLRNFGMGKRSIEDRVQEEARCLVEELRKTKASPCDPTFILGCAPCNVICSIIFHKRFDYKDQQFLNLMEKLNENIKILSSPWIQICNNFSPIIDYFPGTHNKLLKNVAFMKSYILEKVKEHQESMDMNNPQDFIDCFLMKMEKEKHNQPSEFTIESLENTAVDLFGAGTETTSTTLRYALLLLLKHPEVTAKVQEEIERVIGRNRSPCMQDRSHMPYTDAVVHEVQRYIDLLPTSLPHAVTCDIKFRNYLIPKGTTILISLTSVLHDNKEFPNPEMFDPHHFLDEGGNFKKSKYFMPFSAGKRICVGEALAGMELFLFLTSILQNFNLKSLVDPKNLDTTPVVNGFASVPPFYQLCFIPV
Sequence of Cytochrome P450 2D6 (P10635 whole entry): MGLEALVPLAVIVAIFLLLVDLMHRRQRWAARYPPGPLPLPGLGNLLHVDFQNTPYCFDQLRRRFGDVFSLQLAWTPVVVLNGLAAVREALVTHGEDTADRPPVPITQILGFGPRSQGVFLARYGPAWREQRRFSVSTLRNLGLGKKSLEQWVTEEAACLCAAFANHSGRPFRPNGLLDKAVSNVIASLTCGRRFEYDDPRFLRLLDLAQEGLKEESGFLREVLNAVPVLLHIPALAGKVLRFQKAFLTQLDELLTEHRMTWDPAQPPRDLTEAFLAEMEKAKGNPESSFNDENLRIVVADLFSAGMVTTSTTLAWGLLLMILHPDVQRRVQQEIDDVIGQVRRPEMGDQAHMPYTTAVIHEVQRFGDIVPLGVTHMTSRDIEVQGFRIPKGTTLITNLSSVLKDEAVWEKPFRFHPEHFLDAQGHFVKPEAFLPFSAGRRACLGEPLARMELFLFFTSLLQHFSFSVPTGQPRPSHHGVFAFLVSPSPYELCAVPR
Sequence of Cytochrome P450 2E1 (P05181 whole entry): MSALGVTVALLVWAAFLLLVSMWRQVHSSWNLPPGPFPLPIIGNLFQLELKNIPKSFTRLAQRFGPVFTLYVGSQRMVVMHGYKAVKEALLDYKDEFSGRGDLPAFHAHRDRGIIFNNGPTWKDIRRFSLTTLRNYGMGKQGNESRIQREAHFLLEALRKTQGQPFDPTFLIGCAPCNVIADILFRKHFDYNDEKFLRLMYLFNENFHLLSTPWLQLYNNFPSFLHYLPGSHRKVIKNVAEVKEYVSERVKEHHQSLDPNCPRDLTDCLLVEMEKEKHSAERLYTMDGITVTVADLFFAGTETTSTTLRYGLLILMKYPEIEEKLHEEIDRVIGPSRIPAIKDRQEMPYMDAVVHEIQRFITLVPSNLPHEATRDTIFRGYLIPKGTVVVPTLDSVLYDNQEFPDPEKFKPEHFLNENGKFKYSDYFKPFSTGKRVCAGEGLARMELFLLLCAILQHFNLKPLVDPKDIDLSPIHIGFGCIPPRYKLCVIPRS
Sequence of Cytochrome P450 2C19 (P33261 whole entry): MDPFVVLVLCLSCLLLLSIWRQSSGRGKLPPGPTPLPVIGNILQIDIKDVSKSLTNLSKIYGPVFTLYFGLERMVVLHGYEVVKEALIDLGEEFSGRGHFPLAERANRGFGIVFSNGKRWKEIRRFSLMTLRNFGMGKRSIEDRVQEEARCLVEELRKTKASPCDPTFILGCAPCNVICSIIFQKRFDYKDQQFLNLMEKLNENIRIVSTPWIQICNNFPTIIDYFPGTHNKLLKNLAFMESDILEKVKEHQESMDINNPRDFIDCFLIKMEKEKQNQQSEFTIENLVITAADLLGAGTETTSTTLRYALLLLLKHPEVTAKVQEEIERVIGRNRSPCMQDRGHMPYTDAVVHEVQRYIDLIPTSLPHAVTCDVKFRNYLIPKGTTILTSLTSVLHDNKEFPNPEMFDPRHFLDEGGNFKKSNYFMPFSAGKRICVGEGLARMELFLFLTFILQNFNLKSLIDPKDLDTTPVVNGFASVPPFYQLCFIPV

## O=c1cc(-c2ccccc2)oc2c1ccc1occc12 [LANCEOLATIN B]
[1]
  IC50: > 20 µM
[2]
  IC50: > 20 µM
[3]
  IC50: > 20 µM
[4]
  Activity: 81%
[5]
  EC50: 0.7 µM
[6]
  Activity: Active
[7]
  IC50: 0.187 µM
[8]
  IC50: > 20 µM
[9]
  IC50: > 20 µM
[10]
  IC50: 0.29 µM
[11]
  IC50: > 20 µM
[12]
  IC50: 0.39 µM

## COc1c(-c2ccc3c(c2)OCO3)oc2c(ccc3occc32)c1=O [PONGAPIN]
[1]
  IC50: > 20 µM
[2]
  IC50: > 20 µM
[3]
  IC50: > 20 µM
[4]
  Activity: 83.8%
[5]
  EC50: 0.6 µM
[6]
  Activity: Active
[7]
  IC50: 2.5 µM
[8]
  IC50: > 20 µM
[9]
  IC50: > 20 µM
[10]
  IC50: 0.95 µM
[11]
  IC50: > 20 µM
[12]
  IC50: 1.06 µM
